According to ChEMBL document CHEMBL3864177, “Dipeptidyl Nitroalkenes as Potent Reversible Inhibitors of Cysteine Proteases Rhodesain and Cruzain” (ACS Med Chem Lett, 2016):
Activity calls are given as the source filed them. The rule behind the calls is not given here.

How the values were obtained:
Procathepsin L [1] = molecular target: T1, Procathepsin L (Homo sapiens, UniProt P07711); test: Reversible inhibition of human cathepsin L assessed as enzyme activity recovery at 0.1 to 5 times IC50 preincubated for 5 mins followed by substrate addition measured up to 1500 sec by dilution assay
Target sequence in this assay (P07711 114-333 limits assumed): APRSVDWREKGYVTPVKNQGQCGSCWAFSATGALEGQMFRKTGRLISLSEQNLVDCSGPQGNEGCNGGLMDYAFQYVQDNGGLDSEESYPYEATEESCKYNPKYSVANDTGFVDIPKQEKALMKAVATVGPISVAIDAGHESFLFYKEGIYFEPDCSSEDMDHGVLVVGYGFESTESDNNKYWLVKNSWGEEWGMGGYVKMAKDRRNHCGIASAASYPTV

[2] = molecular target: Rhodesain (Trypanosoma brucei rhodesiense) (UniProt Q95PM0); test: Reversible inhibition of Trypanosoma brucei rhodesiense rhodesain assessed as enzyme activity recovery preincubated for 5 mins followed by substrate addition measured after 60 mins by dialysis assay relative to control; set-up: scale not given: the % may be the effect or the level left
Sequence of Rhodesain (Trypanosoma brucei rhodesiense) (Q95PM0 1-450): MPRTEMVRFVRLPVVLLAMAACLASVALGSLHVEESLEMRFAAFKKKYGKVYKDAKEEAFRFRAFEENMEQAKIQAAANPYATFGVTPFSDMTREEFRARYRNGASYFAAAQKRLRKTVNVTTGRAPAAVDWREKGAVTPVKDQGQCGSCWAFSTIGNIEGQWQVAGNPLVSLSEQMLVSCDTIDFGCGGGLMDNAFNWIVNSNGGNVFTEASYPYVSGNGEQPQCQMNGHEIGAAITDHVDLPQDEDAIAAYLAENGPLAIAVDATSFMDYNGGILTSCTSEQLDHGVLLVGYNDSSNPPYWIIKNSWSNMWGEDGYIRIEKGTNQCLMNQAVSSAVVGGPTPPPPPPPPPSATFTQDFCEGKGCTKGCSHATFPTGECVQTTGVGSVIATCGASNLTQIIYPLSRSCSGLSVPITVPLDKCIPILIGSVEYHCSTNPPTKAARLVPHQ

Rhodesain = Rhodesain (Trypanosoma brucei rhodesiense, UniProt Q95PM0); test: Inhibition of Trypanosoma brucei rhodesiense rhodesain expressed in Pichia pastoris using Cbz-Phe-Arg-AMC as substrate after 15 to 30 mins by fluorescence spectrophotometric analysis
Sequence of Rhodesain (Q95PM0 whole entry): as the sequence (Q95PM0 1-450) above

Procathepsin L [3] = molecular target: T1, Procathepsin L; test: Inhibition of human cathepsin L
Target sequence in this assay (P07711 whole entry): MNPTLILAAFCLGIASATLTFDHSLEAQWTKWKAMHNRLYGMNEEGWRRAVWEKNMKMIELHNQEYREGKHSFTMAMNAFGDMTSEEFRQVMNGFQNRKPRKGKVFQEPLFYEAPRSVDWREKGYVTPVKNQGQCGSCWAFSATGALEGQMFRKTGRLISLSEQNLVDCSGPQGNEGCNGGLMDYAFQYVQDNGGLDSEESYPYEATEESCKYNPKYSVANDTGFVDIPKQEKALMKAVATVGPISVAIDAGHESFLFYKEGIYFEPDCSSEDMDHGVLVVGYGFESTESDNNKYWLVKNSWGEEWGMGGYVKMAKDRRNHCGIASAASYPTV

Cathepsin B [4] = molecular target: T2, Cathepsin B (Homo sapiens, UniProt P07858); test: Reversible inhibition of human cathepsin B assessed as enzyme activity recovery at 0.1 to 5 times IC50 preincubated for 5 mins followed by substrate addition measured up to 1500 sec by dilution assay
[5] = molecular target: Rhodesain (Trypanosoma brucei rhodesiense) (UniProt Q95PM0); test: Reversible inhibition of Trypanosoma brucei rhodesiense rhodesain assessed as enzyme activity recovery preincubated for 5 mins followed by substrate addition measured after 120 mins by dialysis assay relative to control; set-up: scale not given: the % may be the effect or the level left
Cruzipain = Cruzipain (Trypanosoma cruzi, UniProt P25779); test: Inhibition of Trypanosoma cruzi cruzain
Sequence of Cruzipain (P25779 whole entry): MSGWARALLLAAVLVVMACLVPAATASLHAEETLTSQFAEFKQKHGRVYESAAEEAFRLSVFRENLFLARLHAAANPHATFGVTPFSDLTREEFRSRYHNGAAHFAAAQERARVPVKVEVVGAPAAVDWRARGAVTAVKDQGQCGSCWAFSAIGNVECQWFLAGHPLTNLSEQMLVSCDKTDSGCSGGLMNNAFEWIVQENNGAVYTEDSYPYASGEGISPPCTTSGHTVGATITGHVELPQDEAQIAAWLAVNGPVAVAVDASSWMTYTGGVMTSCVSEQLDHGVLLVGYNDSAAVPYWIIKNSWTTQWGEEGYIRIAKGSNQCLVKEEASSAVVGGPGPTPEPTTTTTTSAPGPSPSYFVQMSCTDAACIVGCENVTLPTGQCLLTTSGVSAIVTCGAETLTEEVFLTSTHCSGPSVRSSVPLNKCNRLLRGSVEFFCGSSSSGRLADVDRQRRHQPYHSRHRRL

Cathepsin B [6] = molecular target: T2, Cathepsin B; test: Inhibition of human cathepsin B
[7] = molecular target: Rhodesain (Trypanosoma brucei rhodesiense) (UniProt Q95PM0); test: Reversible inhibition of Trypanosoma brucei rhodesiense rhodesain assessed as enzyme activity recovery preincubated for 5 mins followed by substrate addition measured after 90 mins by dialysis assay relative to control; set-up: scale not given: the % may be the effect or the level left
[8] = molecular target: Rhodesain (Trypanosoma brucei rhodesiense) (UniProt Q95PM0); test: Reversible inhibition of Trypanosoma brucei rhodesiense rhodesain assessed as enzyme activity recovery preincubated for 5 mins followed by substrate addition measured after 30 mins by dialysis assay relative to control; set-up: scale not given: the % may be the effect or the level left
[9] = test system: Trypanosoma brucei brucei; test: Antitrypanosomal activity against Trypanosoma brucei brucei expressing BS449 after 24 hrs by ATPlite-luciferase reporter gene assay; format: functional
[10] = test system: Trypanosoma brucei brucei; test: Antitrypanosomal activity against Trypanosoma brucei brucei expressing BS449 after 48 hrs by ATPlite-luciferase reporter gene assay; format: functional
[11] = Stability of the compound in HMI-9 medium after 24 hrs; format: physicochemical
[12] = test system: Trypanosoma brucei brucei; test: Antitrypanosomal activity against Trypanosoma brucei brucei expressing BS449 after 72 hrs by ATPlite-luciferase reporter gene assay; format: functional
[13] = molecular target: Rhodesain (Trypanosoma brucei rhodesiense) (UniProt Q95PM0); test: Binding affinity to Trypanosoma brucei rhodesiense 15N-labeled rhodesain expressed in Pichia pastoris at 1:1 molar ratio of protein:inhibitor incubated for 15 mins by 1H[…]TROSY-HSQC spectra analysis
Summary of the method: (§1)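 15N-labelled rhodesain was mixed with inhibitor at 1:1 mol/mol, incubated 15 min, and a 1H–15N TROSY-HSQC spectrum was recorded. Inhibitor in DMSO-d6 was then added to reach a 1:3 protein/inhibitor ratio, incubated a further 7 min, and the spectrum was re-recorded.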

[14] = molecular target: Rhodesain (Trypanosoma brucei rhodesiense) (UniProt Q95PM0); test: Binding affinity to Trypanosoma brucei rhodesiense 15N-labeled rhodesain expressed in Pichia pastoris at 1:3 molar ratio of protein:inhibitor incubated for 22 mins by 1H[…]TROSY-HSQC spectra analysis; summary of the method: as §1

Compound: CC(C)C[C@@H](/C=C/[N+](=O)[O-])NC(=O)[C@H](CC(C)C)NC(=O)OCc1ccccc1
- reversible inhibition (enzyme activity recovery) (Procathepsin L [1]): Active
- Activity [2]: 26%
- Ki (Rhodesain): 18.4 nM
- Ki (Procathepsin L [3]): 46 nM
- inhibition (Cathepsin B [4]): Active
- Activity [5]: 49%
- Ki (Cruzipain): 25 nM
- Ki (Cathepsin B [6]): 210 nM
- Activity [7]: 35%
- Activity [8]: 17%

Compound: O=C(N[C@@H](Cc1ccccc1)C(=O)N[C@H](/C=C/[N+](=O)[O-])Cc1ccccc1)OCc1ccccc1
- Ki (Rhodesain): 29 nM
- Ki (Procathepsin L [3]): 110 nM
- Ki (Cruzipain): 130 nM
- Ki (Cathepsin B [6]): 310 nM

Compound: O=C(N[C@@H](Cc1ccccc1)C(=O)N[C@H](/C=C/[N+](=O)[O-])CCc1ccccc1)OCc1ccccc1
- EC50 [9]: 1620 nM
- Ki (Rhodesain): 4.2 nM
- EC50 [10]: 2100 nM
- Ki (Procathepsin L [3]): 19.6 nM
- Stability [11]: Unstable
- Ki (Cruzipain): 11 nM
- Ki (Cathepsin B [6]): 34 nM
- EC50 [12]: 3450 nM

Compound: CC(C)C[C@H](NC(=O)OCc1ccccc1)C(=O)N[C@H](/C=C/[N+](=O)[O-])Cc1ccccc1
- reversible inhibition (enzyme activity recovery) (Procathepsin L [1]): Active
- Ki (Rhodesain): 18 nM
- Ki (Procathepsin L [3]): 49 nM
- Ki (Cruzipain): 28 nM
- Ki (Cathepsin B [6]): 710 nM

Compound: CC(C)C[C@H](NC(=O)OCc1ccccc1)C(=O)N[C@H](/C=C/[N+](=O)[O-])CCc1ccccc1
- Activity [2]: 46%
- Ki (Rhodesain): 14 nM
- Ki (Procathepsin L [3]): 27 nM
- Activity [5]: 110%
- Ki (Cruzipain): 17 nM
- Ki (Cathepsin B [6]): 72 nM
- Activity [7]: 76%
- Activity [8]: 22%

Compound: N=C(NCCCCCCNC(=N)NC(=N)Nc1ccc(Cl)cc1)NC(=N)Nc1ccc(Cl)cc1 [CHLORHEXIDINE]
- EC50 [9]: 430 nM
- EC50 [10]: 410 nM
- EC50 [12]: 430 nM

Compound: CC(C)C[C@H](NC(=O)OCc1ccccc1)C(=O)N[C@@H](C)/C=C/[N+](=O)[O-]
- Ki (Rhodesain): 30 nM
- Ki (Procathepsin L [3]): 200 nM
- inhibition (Cathepsin B [4]): Active
- Ki (Cruzipain): 130 nM
- Ki (Cathepsin B [6]): 310 nM

Compound: C/C(=C\[C@H](C)NC(=O)[C@H](Cc1ccccc1)NC(=O)OCc1ccccc1)[N+](=O)[O-]
- Ki (Rhodesain): 50 nM
- Ki (Procathepsin L [3]): 280 nM
- Ki (Cathepsin B [6]): 6300 nM

Compound: C[C@@H](/C=C/[N+](=O)[O-])NC(=O)[C@H](Cc1ccccc1)NC(=O)OCc1ccccc1
- reversible inhibition (enzyme activity recovery) (Procathepsin L [1]): Active
- EC50 [9]: 5640 nM
- Ki (Rhodesain): 0.49 nM
- EC50 [10]: 7170 nM
- Ki (Procathepsin L [3]): 11 nM
- Stability [11]: Unstable
- Ki (Cruzipain): 0.44 nM
- Ki (Cathepsin B [6]): 8 nM
- EC50 [12]: 10800 nM

Compound: CC(C)C[C@@H](/C=C/[N+](=O)[O-])NC(=O)[C@H](Cc1ccccc1)NC(=O)OCc1ccccc1
- reversible inhibition (enzyme activity recovery) (Procathepsin L [1]): Active
- Activity [2]: 24%
- EC50 [9]: 990 nM
- Ki (Rhodesain): 6.5 nM
- EC50 [10]: 1310 nM
- Ki (Procathepsin L [3]): 30 nM
- Activity [5]: 47%
- Stability [11]: Unstable
- Ki (Cruzipain): 16 nM
- Activity [13]: Active
- Ki (Cathepsin B [6]): 68 nM
- Activity [7]: 29%
- Activity [8]: 16%
- EC50 [12]: 2060 nM
- Activity [14]: Active

Compound: C/C(=C\[C@H](C)NC(=O)[C@H](CC(C)C)NC(=O)OCc1ccccc1)[N+](=O)[O-]
- Ki (Rhodesain): 544 nM
- Ki (Procathepsin L [3]): 2020 nM
- Ki (Cathepsin B [6]): 3200 nM

Compound: CN1CCN(C(=O)N[C@@H](Cc2ccccc2)C(=O)N[C@H](/C=C/S(=O)(=O)c2ccccc2)CCc2ccccc2)CC1
- Activity [2]: 2%
- Activity [5]: 3%
- Activity [7]: 0%
- Activity [8]: 0%
